pEC50: −log10 of the molar value. Calls of active or inactive are those of the source. No cut-off for these calls is given here.
Assays:
Root [1] = assay: Drug metabolism in Silene noctiflora root assessed as transformation to sissotrin at 20 uM after 14 days measured per gm of dry weight by LC-MS analysis; assay type: ADME; conditions: 336 h
Summary of the method: (§1)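 Pregerminated seeds, 14 per container, transplanted onto 0.5% agar medium containing biochanin A. Grown at 24 ± 1 °C under a 16 h light/8 h dark photoperiod and harvested 14 days after transplanting. Roots and shoots collected separately, blotted, washed twice, then freeze-dried. Tissue extracted by ASE at 40 °C and analysed by LC-ESI-MS against commercial standards. Two replicates per treatment.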

Echinochloa crus-galli = assay: Phytotoxicity against Echinochloa crus-galli (barnyard grass) assessed as root growth inhibition at 100 to 400 uM after 2 weeks by agar medium bioassay; assay type: functional, organism-based
Summary of the method: (§2)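 Agar bioassay with eight biochanin A doses (0–400 µM). Seeds were pregerminated 48 h at room temperature, then 10 seedlings were placed per Petri dish and grown 2 weeks at 24 ± 1 °C under a 16 h light/8 h dark cycle. […]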

Shoot [2] = assay: Drug metabolism in Echinochloa crus-galli (barnyard grass) shoot assessed as transformation to pratensein at 20 uM after 14 days measured per gm of dry weight by LC-MS analysis; assay type: ADME; conditions: 336 h; summary of the method: as §1
Root [3] = assay: Drug metabolism in Geranium molle root assessed as transformation to pratensein at 400 uM after 14 days measured per gm of dry weight by LC-MS analysis; assay type: ADME; conditions: 336 h; summary of the method: as §1
Root [4] = assay: Drug metabolism in Geranium molle root assessed as transformation to dihydrobiochanin A at 400 uM after 14 days measured per gm of dry weight by LC-MS analysis; assay type: ADME; conditions: 336 h; summary of the method: as §1
Shoot [5] = assay: Drug metabolism in Silene noctiflora shoot assessed as transformation to dihydrobiochanin A at 20 uM after 14 days measured per gm of dry weight by LC-MS analysis; assay type: ADME; conditions: 336 h; summary of the method: as §1
Root [6] = assay: Drug uptake in Echinochloa crus-galli (barnyard grass) root at 400 uM after 14 days measured per gm of dry weight by LC-MS analysis; assay type: ADME; conditions: 336 h
Summary of the method: (§3)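 Pregerminated seeds (14 per container) were grown on 20 mL 0.5% agar medium containing biochanin A, at 24 ± 1 °C with a 16 h light/8 h dark cycle. There were two replicates per treatment: 14 containers for S. noctiflora, 9 for G. molle and E. crus-galli. At 14 days, roots and shoots were harvested separately, washed, blotted and freeze-dried. Extraction was ASE at 40 °C, 1600 psi, 3 cycles. Analysis was LC-ESI-MS SIM against standards.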

Root [7] = assay: Drug uptake in Geranium molle root at 20 uM after 14 days measured per gm of dry weight by LC-MS analysis; assay type: ADME; conditions: 336 h; summary of the method: as §3
Shoot [8] = assay: Drug metabolism in Silene noctiflora shoot assessed as transformation to p-coumaric acid at 400 uM after 14 days measured per gm of dry weight by LC-MS analysis; assay type: ADME; conditions: 336 h; summary of the method: as §1
Geranium molle = assay: Phytotoxicity against Geranium molle assessed as root growth inhibition after 2 weeks by agar medium bioassay; assay type: functional, organism-based; conditions: 336 h
Summary of the method: (§4)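 Agar bioassay with eight biochanin A doses (0–400 µM). Seeds were pregerminated 48 h at room temperature, then 10 seedlings (1–2 mm radicle) were placed per Petri dish. Plants grew 2 weeks at 24 ± 1 °C under a 16 h light/8 h dark cycle. Root length was measured, and EC values were taken from a four-parameter log-logistic nonlinear regression fit.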

Root [9] = assay: Drug metabolism in Geranium molle root assessed as transformation to p-coumaric acid at 400 uM after 14 days measured per gm of dry weight by LC-MS analysis; assay type: ADME; conditions: 336 h; summary of the method: as §1
Root [10] = assay: Drug metabolism in Echinochloa crus-galli (barnyard grass) root assessed as transformation to p-coumaric acid at 400 uM after 14 days measured per gm of dry weight by LC-MS analysis; assay type: ADME; conditions: 336 h; summary of the method: as §1
Shoot [11] = assay: Drug metabolism in Geranium molle shoot assessed as transformation to genistein at 400 uM after 14 days measured per gm of dry weight by LC-MS analysis; assay type: ADME; conditions: 336 h; summary of the method: as §1
Shoot [12] = assay: Drug metabolism in Geranium molle shoot assessed as transformation to p-coumaric acid at 400 uM after 14 days measured per gm of dry weight by LC-MS analysis; assay type: ADME; conditions: 336 h; summary of the method: as §1
Shoot [13] = assay: Drug metabolism in Silene noctiflora shoot assessed as transformation to dihydrobiochanin A at 400 uM after 14 days measured per gm of dry weight by LC-MS analysis; assay type: ADME; conditions: 336 h; summary of the method: as §1
Shoot [14] = assay: Drug uptake in Geranium molle shoot at 20 uM after 14 days measured per gm of dry weight by LC-MS analysis; assay type: ADME; conditions: 336 h; summary of the method: as §3
Shoot [15] = assay: Drug metabolism in Echinochloa crus-galli (barnyard grass) shoot assessed as transformation to sissotrin at 400 uM after 14 days measured per gm of dry weight by LC-MS analysis; assay type: ADME; conditions: 336 h; summary of the method: as §1
Root [16] = assay: Drug metabolism in Silene noctiflora root assessed as transformation to genistein at 400 uM after 14 days measured per gm of dry weight by LC-MS analysis; assay type: ADME; conditions: 336 h; summary of the method: as §1
Shoot [17] = assay: Drug metabolism in Geranium molle shoot assessed as transformation to sissotrin at 20 uM after 14 days measured per gm of dry weight by LC-MS analysis; assay type: ADME; conditions: 336 h; summary of the method: as §1
Root [18] = assay: Drug metabolism in Echinochloa crus-galli (barnyard grass) root assessed as transformation to dihydrobiochanin A at 20 uM after 14 days measured per gm of dry weight by LC-MS analysis; assay type: ADME; conditions: 336 h; summary of the method: as §1
Root [19] = assay: Drug uptake in Echinochloa crus-galli (barnyard grass) root at 20 uM after 14 days measured per gm of dry weight by LC-MS analysis; assay type: ADME; conditions: 336 h; summary of the method: as §3
Root [20] = assay: Drug metabolism in Echinochloa crus-galli (barnyard grass) root assessed as transformation to dihydrobiochanin A at 400 uM after 14 days measured per gm of dry weight by LC-MS analysis; assay type: ADME; conditions: 336 h; summary of the method: as §1
Leaf [21] = assay: Drug recovery in leaf of Secale cereale (rye) at 5 ng/g by LC-MS analysis
Root [22] = assay: Drug metabolism in Geranium molle root assessed as transformation to dihydrobiochanin A at 20 uM after 14 days measured per gm of dry weight by LC-MS analysis; assay type: ADME; conditions: 336 h; summary of the method: as §1
Amaranthus caudatus = assay: Phytotoxicity against Amaranthus caudatus assessed as root growth inhibition at 100 to 400 uM after 2 weeks by agar medium bioassay; assay type: functional, organism-based; summary of the method: as §2
Shoot [23] = assay: Drug metabolism in Silene noctiflora shoot assessed as transformation to sissotrin at 400 uM after 14 days measured per gm of dry weight by LC-MS analysis; assay type: ADME; conditions: 336 h; summary of the method: as §3
Shoot [24] = assay: Drug metabolism in Echinochloa crus-galli (barnyard grass) shoot assessed as transformation to genistein at 400 uM after 14 days measured per gm of dry weight by LC-MS analysis; assay type: ADME; conditions: 336 h; summary of the method: as §1
Shoot [25] = assay: Drug uptake in Echinochloa crus-galli (barnyard grass) shoot at 400 uM after 14 days measured per gm of dry weight by LC-MS analysis; assay type: ADME; conditions: 336 h; summary of the method: as §3
Leaf [26] = assay: Drug recovery in leaf of Secale cereale (rye) at 50 ng/g by LC-MS analysis
Silene noctiflora = assay: Phytotoxicity against Silene noctiflora assessed as root growth inhibition after 2 weeks by agar medium bioassay; assay type: functional, organism-based; conditions: 336 h; summary of the method: as §4
Root [27] = assay: Drug uptake in Silene noctiflora root at 20 uM after 14 days measured per gm of dry weight by LC-MS analysis; assay type: ADME; conditions: 336 h; summary of the method: as §3
Shoot [28] = assay: Drug metabolism in Geranium molle shoot assessed as transformation to pratensein at 20 uM after 14 days measured per gm of dry weight by LC-MS analysis; assay type: ADME; conditions: 336 h; summary of the method: as §1

- Drug metabolism (Root [1]): 1.72 µmol
- Drug metabolism (Shoot [2]): 0.47 µmol
- Drug metabolism (Root [3]): 0.32 µmol
- Drug metabolism (Root [4]): 0.31 µmol
- Drug metabolism (Shoot [5]): 0 µmol
- Drug uptake (Root [6]): 2.13 µmol
- Drug uptake (Root [7]): 9.93 µmol
- Drug metabolism (Shoot [8]): 0.01 µmol
- Drug metabolism (Root [9]): 0.05 µmol
- Drug metabolism (Root [10]): 0.11 µmol
- Drug metabolism (Shoot [11]): 0.12 µmol
- Drug metabolism (Shoot [12]): 0.03 µmol
- Drug metabolism (Shoot [13]): 0.02 µmol
- Drug uptake (Shoot [14]): 1 µmol
- Drug metabolism (Shoot [15]): 0 µmol
- Drug metabolism (Root [16]): 0.13 µmol
- Drug metabolism (Shoot [17]): 1.5 µmol
- Drug metabolism (Root [18]): 0.05 µmol
- Drug uptake (Root [19]): 1.75 µmol
- Drug metabolism (Root [20]): 0.27 µmol
- Drug recovery (Leaf [21]): 93%
- Drug metabolism (Root [22]): 0.38 µmol
- Drug metabolism (Shoot [23]): 4.34 µmol
- Drug metabolism (Shoot [24]): 0.2 µmol
- Drug uptake (Shoot [25]): 0.67 µmol
- Drug recovery (Leaf [26]): 93%
- Drug uptake (Root [27]): 4.65 µmol
- Drug metabolism (Shoot [28]): 0.02 µmol
Compound: COc1ccc(-c2coc3cc(O)cc(O)c3c2=O)cc1 [BIOCHANIN]
- Activity (Echinochloa crus-galli): inactive
- EC25 (Geranium molle): > 400 µM
- pEC50 (Geranium molle): < 3.40
- Activity (Amaranthus caudatus): inactive
- EC25 (Silene noctiflora): 5.2 µM
- pEC50 (Silene noctiflora): 4.45

— ChEMBL document CHEMBL3046081, “Phytotoxic effect, uptake, and transformation of biochanin A in selected weed species” (J Agric Food Chem, 2012)
